Reference: ChEMBL document CHEMBL1135767, “Synthesis and initial evaluation for in vivo chelation of Pu(IV) of a mixed octadentate spermine-based ligand containing 4-carbamoyl-3-hydroxy-1-methyl-2(1H)-pyridinone and 6-carbamoyl-1-hydroxy-2(1H)-pyridinone” (2002)
“And” between values parts separate entries of the source, which are not always exact repeats. Equal entries are not always repeated.

Key:
Mus musculus [1] = assay: Removal of [238Pu] (i.v.) from mice by ligand injected 30 uM/kg orally at 3 min fasted after iv injection from skeleton; format: functional
In short: (§1)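 Mice fasted 16 h got iv 238Pu(IV) citrate, then ligand 30 µmol/kg by gastric tube at 3 min (HOPO in 0.14 M NaCl, pH 7.4; weight-adjusted volume). Chow was given at 4 h and the mice were killed at 24 h. Tissues and pooled per-cage excreta were liquid-scintillation alpha-counted and expressed as %ID normalized to 100% recovery.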

Mus musculus [2] = assay: Removal of [238Pu] (i.v.) from mice by ligand injected 30 uM/kg orally at 3 min normally fed after iv injection from whole body; format: functional
In short: (§2)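 Normally fed mice got iv 238Pu(IV) citrate, then ligand 30 µmol/kg by gastric tube at 3 min, in 0.14 M NaCl pH 7.4 with weight-adjusted volume. The mice were killed at 24 h, with five per cage and excreta pooled per cage. Pu was counted by liquid scintillation alpha counting and reported as %ID normalized to 100% recovery.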

Mus musculus [3] = assay: Removal of [238Pu] (i.v.) from mice by ligand injected 30 uM/kg ip at 1 hr from feces and GI contents; format: functional
In short: (§3)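 Mice received iv 238Pu(IV) citrate, then ip ligand (30 µmol/kg, 0.14 M NaCl pH 7.4) at 1 h. Feces plus GI contents were collected to 24 h kill, pooled per five-mouse cage and alpha-counted by liquid scintillation. Values are %ID normalized to total recovery. SD applies only to multiply replicated groups.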

Mus musculus [4] = assay: Removal of [238Pu] (i.v.) from mice by ligand injected 30 uM/kg orally at 3 min fasted after iv injection from urine excretia; format: functional; in short: as §1
Mus musculus [5] = assay: Removal of [238Pu] (i.v.) from mice by ligand injected 30 umol/kg intraperitoneally at 1 hr from skeleton; format: functional
In short: (§4)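 238Pu(IV) citrate given iv to mice; ligand 30 µmol/kg (in 0.14 M NaCl, pH 7.4, volume scaled to body weight) injected ip at 1 h; killed at 24 h. Five mice per cage, excreta pooled per cage, chow from 4 h. Tissue and excreta Pu were counted by liquid scintillation alpha counting and given as %ID normalized to 100% recovery, mean ± SD.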

Mus musculus [6] = assay: Removal of [238Pu] (i.v.) from mice by ligand injected 30 uM/kg intraperitoneally at 1 hr from whole body; format: functional; in short: as §4
Mus musculus [7] = assay: Removal of [238Pu] (i.v.) from mice by ligand injected 30 uM/kg orally at 3 min normally fed after iv injection from liver tissue; format: functional; in short: as §2
Mus musculus [8] = assay: Removal of [238Pu] (i.v.) from mice by ligand injected 30 uM/kg orally at 3 min fasted after iv injection from liver tissue; format: functional; in short: as §1
Mus musculus [9] = assay: Removal of [238Pu] (i.v.) from mice by ligand injected 30 uM/kg intraperitoneally at 1 hr from kidneys; format: functional, Kidney; in short: as §4
Mus musculus [10] = assay: Removal of [238Pu] (i.v.) from mice by ligand injected 30 uM/kg orally at 3 min normally fed after iv injection from kidneys; format: functional, Kidney; in short: as §2
Mus musculus [11] = assay: Removal of [238Pu] (i.v.) from mice by ligand injected 30 uM/kg orally at 3 min fasted after iv injection from soft tissue; format: functional; in short: as §1
Mus musculus [12] = assay: Removal of [238Pu] (i.v.) from mice by ligand injected 30 uM/kg intraperitoneally at 1 hr from liver tissue; format: functional; in short: as §4
Mus musculus [13] = assay: Removal of [238Pu] (i.v.) from mice by ligand injected 30 uM/kg orally at 3 min fasted after iv injection from feces and GI contents; format: functional; in short: as §1
Mus musculus [14] = assay: Removal of [238Pu] (i.v.) from mice by ligand injected 30 uM/kg orally at 3 min normally fed after iv injection from soft tissue; format: functional; in short: as §2
Mus musculus [15] = assay: Removal of [238Pu] (i.v.) from mice by ligand injected 30 uM/kg intraperitoneally at 1 hr from urine excretia; format: functional; in short: as §4
Mus musculus [16] = assay: Removal of [238Pu] (i.v.) from mice by ligand injected 30 uM/kg orally at 3 min fasted after iv injection from whole body; format: functional; in short: as §1
Mus musculus [17] = assay: Removal of [238Pu] (i.v.) from mice by ligand injected 30 uM/kg intraperitoneally at 1 hr from soft tissue; format: functional; in short: as §4
Mus musculus [18] = assay: Removal of [238Pu] (i.v.) from mice by ligand injected 30 uM/kg ip at 1 hr and orally at 3 min after iv injection from kidneys; format: functional, Kidney
In short: (§5)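 Kidney Pu (%ID) at 24 h after iv 238Pu(IV) citrate was measured in mice given ligand 30 µmol/kg by one of two routes: ip at 1 h, or by gastric tube at 3 min to 16 h-fasted or normally fed mice. Kidneys were alpha-counted by liquid scintillation, and data were normalized to 100% recovery.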

Mus musculus [19] = assay: Removal of [238Pu] (i.v.) from mice by ligand injected orally at 3 min normally fed after iv injection from skeleton; format: functional; in short: as §2
Mus musculus [20] = assay: Removal of [238Pu] (i.v.) from mice by ligand injected 30 uM/kg intraperitoneally at 1 hr from skeleton; format: functional; in short: as §4
Mus musculus [21] = assay: Removal of [238Pu] (i.v.) from mice by ligand injected 30 uM/kg orally at 3 min normally fed after iv injection from feces and GI contents; format: functional; in short: as §2
Mus musculus [22] = assay: Removal of [238Pu] (i.v.) from mice by ligand injected 30 uM/kg at 3 min normally fed after iv injection from urine excretia; format: functional; in short: as §2
Mus musculus [23] = assay: Removal of [238Pu] (i.v.) from mice by ligand injected 30 uM/Kg intraperitoneally at 1 hr from whole body; format: functional; in short: as §4
Mus musculus [24] = assay: Removal of [238Pu] (i.v.) from mice by ligand injected 30 uM/Kg intraperitoneally at 1 hr from kidneys; format: functional, Kidney; in short: as §4
Mus musculus [25] = assay: Removal of [238Pu] (i.v.) from mice by ligand injected 30 uM/Kg orally at 3 min fasted after iv injection from feces and GI contents; format: functional; in short: as §1
Mus musculus [26] = assay: Removal of [238Pu] (i.v.) from mice by ligand injected 30 uM/Kg intraperitoneally at 1 hr from urine excretia; format: functional; in short: as §4
Mus musculus [27] = assay: Removal of [238Pu] (i.v.) from mice by ligand injected 30 uM/Kg ip at 1 hr and orally at 3 min after iv injection from kidneys; format: functional, Kidney; in short: as §5
Mus musculus [28] = assay: Removal of [238Pu] (i.v.) from mice by ligand injected 30 uM/Kg orally at 3 min fasted after iv injection from liver tissue; format: functional; in short: as §1
Mus musculus [29] = assay: Removal of [238Pu] (i.v.) from mice by ligand injected 30 uM/Kg orally at 3 min fasted after iv injection from soft tissue; format: functional; in short: as §1
Mus musculus [30] = assay: Removal of [238Pu] (i.v.) from mice by ligand injected 30 uM/Kg ip at 1 hr from feces and GI contents; format: functional; in short: as §3
Mus musculus [31] = assay: Removal of [238Pu] (i.v.) from mice by ligand injected 30 uM/Kg intraperitoneally at 1 hr from liver tissue; format: functional; in short: as §4
Mus musculus [32] = assay: Removal of [238Pu] (i.v.) from mice by ligand injected 30 uM/Kg intraperitoneally at 1 hr from soft tissue; format: functional; in short: as §4
Mus musculus [33] = assay: Removal of [238Pu] (i.v.) from mice by ligand injected 30 uM/Kg intraperitoneally at 1 hr from skeleton; format: functional; in short: as §4
Mus musculus [34] = assay: Removal of [238Pu] (i.v.) from mice by ligand injected 30 uM/Kg orally at 3 min fasted after iv injection from whole body; format: functional; in short: as §1
Mus musculus [35] = assay: Removal of [238Pu] (i.v.) from mice by ligand injected 30 uM/Kg orally at 3 min fasted after iv injection from skeleton; format: functional; in short: as §1
Mus musculus [36] = assay: Removal of [238Pu] (i.v.) from mice by ligand injected 30 uM/Kg orally at 3 min fasted after iv injection from urine excretia; format: functional; in short: as §1

Question: How did the ID (Mus musculus [1]) turn out when `O=C(NCCCN(CCCCN(CCCNC(=O)c1cccc(=O)n1O)C(=O)c1cccc(=O)n1O)C(=O)c1cccc(=O)n1O)c1cccc(=O)n1O` was run?
Answer: Its ID is 12% and 8%.

Question: What about the ID (Mus musculus [2]) of the same compound?
Answer: The ID was 16%.

Question: And the ID (Mus musculus [3])?
Answer: Its ID is 57% and 65%.

Question: And the ID (Mus musculus [4])?
Answer: Its ID is 26%.

Question: And the ID (Mus musculus [5])?
Answer: Its ID is 7.5%.

Question: And the ID (Mus musculus [6])?
Answer: The ID was 18% and 14%.

Question: What about the ID (Mus musculus [7]) of the same compound?
Answer: The ID was 5.9%.

Question: And the ID (Mus musculus [8])?
Answer: The ID was 11% and 4.2%.

Question: What about the ID (Mus musculus [9]) of the same compound?
Answer: Its ID is 0.2% and 0.1%.

Question: What about the ID (Mus musculus [10]) of the same compound?
Answer: Its ID is 0.2%.

Question: And the ID (Mus musculus [11])?
Answer: The ID was 1.3% and 1.1%.

Question: What about the ID (Mus musculus [12]) of the same compound?
Answer: Its ID is 8.9% and 5.4%.

Question: And the ID (Mus musculus [13])?
Answer: Its ID is 51% and 60%.

Question: And the ID (Mus musculus [14])?
Answer: Its ID is 1.5%.

Question: What about the ID (Mus musculus [15]) of the same compound?
Answer: The ID was 25% and 21%.

Question: What about the ID (Mus musculus [16]) of the same compound?
Answer: The ID was 24% and 14%.

Question: What about the ID (Mus musculus [17]) of the same compound?
Answer: The ID was 1.6% and 0.8%.

Question: What about the ID (Mus musculus [18]) of the same compound?
Answer: The ID was 0.1%.

Question: What about the ID (Mus musculus [19]) of the same compound?
Answer: The ID was 8.8%.

Question: And the ID (Mus musculus [20])?
Answer: The ID was 8%.

Question: What about the ID (Mus musculus [21]) of the same compound?
Answer: Its ID is 57%.

Question: What about the ID (Mus musculus [22]) of the same compound?
Answer: The ID was 27%.

Question: For `O=C([O-])CN(CCN(CC(=O)[O-])CC(=O)[O-])CCN(CC(=O)[O-])CC(=O)[O-].[Ca+2].[Na+].[Na+].[Na+]` [PENTETATE CALCIUM TRISODIUM], which ID (Mus musculus [23]) is on record?
Answer: The ID was 37%.

Question: What about the ID (Mus musculus [24]) of the same compound?
Answer: The ID was 1.2%.

Question: What about the ID (Mus musculus [25]) of the same compound?
Answer: Its ID is 6.5%.

Question: And the ID (Mus musculus [26])?
Answer: Its ID is 55%.

Question: And the ID (Mus musculus [27])?
Answer: The ID was 0.7%.

Question: What about the ID (Mus musculus [28]) of the same compound?
Answer: Its ID is 33%.

Question: What about the ID (Mus musculus [29]) of the same compound?
Answer: Its ID is 5.1%.

Question: What about the ID (Mus musculus [30]) of the same compound?
Answer: The ID was 8.4%.

Question: What about the ID (Mus musculus [31]) of the same compound?
Answer: The ID was 19%.

Question: What about the ID (Mus musculus [32]) of the same compound?
Answer: Its ID is 2.9%.

Question: And the ID (Mus musculus [33])?
Answer: The ID was 14%.

Question: And the ID (Mus musculus [34])?
Answer: Its ID is 79%.

Question: What about the ID (Mus musculus [35]) of the same compound?
Answer: The ID was 40%.

Question: What about the ID (Mus musculus [36]) of the same compound?
Answer: Its ID is 15%.

Question: Which results are given for `Cn1ccc(C(=O)NCCCN(CCCCN(CCCNC(=O)c2ccn(C)c(=O)c2O)C(=O)c2cccc(=O)n2O)C(=O)c2cccc(=O)n2O)c(O)c1=O`?
Answer: ID (Mus musculus [1]): 7.8%; ID (Mus musculus [2]): 11%; ID (Mus musculus [3]): 51%; ID (Mus musculus [4]): 28%; ID (Mus musculus [6]): 22%; ID (Mus musculus [7]): 2.4%; ID (Mus musculus [8]): 2.2%; ID (Mus musculus [9]): 0.2%; ID (Mus musculus [10]): 0.1%; ID (Mus musculus [11]): 0.8%; ID (Mus musculus [12]): 11%; ID (Mus musculus [13]): 61%; ID (Mus musculus [14]): 0.9%; ID (Mus musculus [15]): 27%; ID (Mus musculus [16]): 11%; ID (Mus musculus [17]): 1%; ID (Mus musculus [18]): 0.09%; ID (Mus musculus [19]): 7.4%; ID (Mus musculus [20]): 9.1%; ID (Mus musculus [21]): 58%; ID (Mus musculus [22]): 31%
